# Experiments:
# [1] = test system: receptor-positive M21 human melanoma xenografts; assay: Biodistribution study in nude mice bearing M21 xenografts; format: in vivo; conditions: for tumor uptake with co-injection of antagonist: co-injection of 200 μg unlabeled IA; for tumor uptake: 1 h after i.v. injection; for excretion route: inferred from whole-body retention
# Procedure, shortened: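 Athymic nude mice carried s.c. right-flank xenografts from 3 × 10^6 M21 cells (grown in RPMI 1640, 10% FBS, 1% penicillin-streptomycin, 5% CO2). At about 200 mm3 tumor size, mice received i.v. 99mTc-labeled test compound (6.25 μCi, 0.231 MBq/6 pmol in PBS with 1% BSA). They were euthanized at set times for tissue %ID/g and tumor-to-organ ratios; n=4~15 per time point.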
# [2] = Stability study in mouse serum; format: in vitro ADME; conditions: 37 °C; for % of 99mTc radioactivity associated with 99mTcO4−1: mouse serum, 18 h; for % intact when incubated in serum: 18 hrs
# Procedure, shortened: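 Purified 99mTc-labeled test compound (116 μCi, 4.29 MBq) was added to mouse serum containing 0.04% sodium azide, buffered with sodium phosphate pH 7.2, and held at 37 °C. Timed aliquots went to size-exclusion HPLC (TSK G3000SWXL; 0.067 M sodium phosphate/0.10 M KCl, pH 6.8; 1.0 ml/min) with UV and online radioactivity detection. Intact, protein-bound and 99mTcO4− fractions were measured; N ≥ 3.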
# human integrin αvβ3 = human integrin αvβ3 (Homo sapiens, UniProt P05106+P06756); assay: Receptor-binding assay; conditions: 0.8 μM αvβ3, 37 °C, 3 hrs, n = 4
# Chain of human integrin αvβ3 (P06756 31-889 limits assumed): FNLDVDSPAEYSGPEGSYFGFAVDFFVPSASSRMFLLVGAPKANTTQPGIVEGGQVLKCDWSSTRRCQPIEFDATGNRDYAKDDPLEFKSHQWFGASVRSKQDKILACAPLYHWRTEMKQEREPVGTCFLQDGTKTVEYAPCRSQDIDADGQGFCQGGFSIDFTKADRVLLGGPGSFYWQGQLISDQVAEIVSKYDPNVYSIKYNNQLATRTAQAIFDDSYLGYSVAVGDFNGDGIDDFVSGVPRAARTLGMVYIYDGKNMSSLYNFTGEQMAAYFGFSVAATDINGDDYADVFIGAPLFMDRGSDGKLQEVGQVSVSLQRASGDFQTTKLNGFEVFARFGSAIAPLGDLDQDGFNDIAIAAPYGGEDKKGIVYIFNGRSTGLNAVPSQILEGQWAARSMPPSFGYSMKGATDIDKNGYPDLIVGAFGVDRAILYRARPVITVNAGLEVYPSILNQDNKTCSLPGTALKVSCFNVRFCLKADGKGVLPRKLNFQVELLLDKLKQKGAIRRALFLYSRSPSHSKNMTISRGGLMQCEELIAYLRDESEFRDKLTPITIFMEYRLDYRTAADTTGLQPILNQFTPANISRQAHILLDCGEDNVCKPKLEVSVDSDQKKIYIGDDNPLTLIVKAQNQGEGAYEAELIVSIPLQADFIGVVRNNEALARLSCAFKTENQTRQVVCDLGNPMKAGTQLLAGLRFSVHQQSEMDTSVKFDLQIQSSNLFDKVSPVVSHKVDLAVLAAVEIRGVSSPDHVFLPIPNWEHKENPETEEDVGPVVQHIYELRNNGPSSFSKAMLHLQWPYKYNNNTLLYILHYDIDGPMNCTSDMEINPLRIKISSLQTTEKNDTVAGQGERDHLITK
# Chain of human integrin αvβ3 (P06756 891-1048 partner limits assumed): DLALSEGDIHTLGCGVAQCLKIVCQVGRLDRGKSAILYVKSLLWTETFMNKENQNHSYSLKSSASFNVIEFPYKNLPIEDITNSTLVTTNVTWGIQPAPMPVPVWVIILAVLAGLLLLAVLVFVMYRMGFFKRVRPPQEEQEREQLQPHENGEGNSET
# Chain of human integrin αvβ3 (P05106 27-788): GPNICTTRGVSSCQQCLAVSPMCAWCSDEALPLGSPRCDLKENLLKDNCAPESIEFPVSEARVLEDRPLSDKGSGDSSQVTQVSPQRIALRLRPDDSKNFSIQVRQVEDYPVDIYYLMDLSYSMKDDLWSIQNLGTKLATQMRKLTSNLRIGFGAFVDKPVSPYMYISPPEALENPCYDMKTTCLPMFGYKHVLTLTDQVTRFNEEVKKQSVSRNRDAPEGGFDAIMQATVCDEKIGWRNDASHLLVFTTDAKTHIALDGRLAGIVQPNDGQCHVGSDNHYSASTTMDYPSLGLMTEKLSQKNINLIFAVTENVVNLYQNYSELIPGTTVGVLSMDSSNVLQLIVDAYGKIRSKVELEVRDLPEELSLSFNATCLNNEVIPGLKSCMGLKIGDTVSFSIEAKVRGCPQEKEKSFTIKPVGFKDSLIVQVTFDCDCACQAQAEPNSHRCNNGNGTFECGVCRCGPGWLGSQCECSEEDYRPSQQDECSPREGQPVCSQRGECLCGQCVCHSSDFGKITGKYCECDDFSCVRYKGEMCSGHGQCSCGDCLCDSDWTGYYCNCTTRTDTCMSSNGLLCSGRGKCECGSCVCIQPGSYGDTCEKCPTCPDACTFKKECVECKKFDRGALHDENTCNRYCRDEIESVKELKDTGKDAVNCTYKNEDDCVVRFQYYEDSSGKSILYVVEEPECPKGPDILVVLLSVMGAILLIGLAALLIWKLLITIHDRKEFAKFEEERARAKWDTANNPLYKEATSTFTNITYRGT
# Procedure, shortened: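 Purified 99mTc-labeled test compound (1.1×10^6 cpm, <2.5 pmol) was incubated with 2.6 to 51.2 pmol human integrin αvβ3 in PBS pH 7.2 at 37 °C for 3 hrs. Non-specific binding was taken with a 250-fold molar excess of unlabeled antagonist. Bound (7 min) and free (15 min) label were separated by size-exclusion HPLC (TSK G3000SWXL).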
# Stability in PBS = format: physicochemical; conditions: 18-h period of incubation
# [3] = guanidino group of IAC; ref not given; cited from earlier work
# αvβ3 = αvβ3 antagonist; not measured here, no ref given; cited from earlier work
compound,measurement,setting,value
^99mTc EDDA2/HYNIC-IAC [P1],tumor uptake value over time,[1]; 4-h period,remained relatively unchanged
same,"Tumor-to-organ ratio, Blood",[1]; 0.3 h,0.90±0.20
same,"Tumor-to-organ ratio, Bone",[1]; 0.3 h,1.29±0.23
same,"Tumor-to-organ ratio, Heart",[1]; 0.3 h,1.91±0.43
same,"Tumor-to-organ ratio, Intestine",[1]; 0.3 h,0.66±0.07
same,"Tumor-to-organ ratio, Kidney",[1]; 0.3 h,0.51±0.12
same,"Tumor-to-organ ratio, Liver",[1]; 0.3 h,0.72±0.12
same,"Tumor-to-organ ratio, Lung",[1]; 0.3 h,0.72±0.10
same,"Tumor-to-organ ratio, Muscle",[1]; 0.3 h,3.04±0.68
same,"Tumor-to-organ ratio, Spleen",[1]; 0.3 h,0.71±0.07
same,"Tumor-to-organ ratio, Stomach",[1]; 0.3 h,0.54±0.13
same,"Tumor-to-organ ratio, Blood",[1]; 1 h,1.38±0.48
same,"Tumor-to-organ ratio, Bone",[1]; 1 h,2.12±1.17
same,"Tumor-to-organ ratio, Heart",[1]; 1 h,2.48±0.75
same,"Tumor-to-organ ratio, Intestine",[1]; 1 h,0.60±0.19
same,"Tumor-to-organ ratio, Kidney",[1]; 1 h,0.75±0.28
same,"Tumor-to-organ ratio, Liver",[1]; 1 h,0.89±0.27
same,"Tumor-to-organ ratio, Lung",[1]; 1 h,1.19±0.43
same,"Tumor-to-organ ratio, Muscle",[1]; 1 h,6.11±1.80
same,"Tumor-to-organ ratio, Spleen",[1]; 1 h,1.36±0.38
same,"Tumor-to-organ ratio, Stomach",[1]; 1 h,0.40±0.20
same,whole-body retention,[1]; 1 h,39.58 ± 2.91 % ID
same,effect of unlabeled IA co-injection on tumor uptake,"[1]; 1 h, 0, 10 and 200 μg unlabeled IA",blocked by unlabeled IA in a concentration dependent manner
same,tumor uptake with co-injection of antagonist,[1]; 1 h,0.68 ± 0.06 % ID/g
same,tumor uptake,[1],3.17±0.52 % ID/g
same,"Tumor-to-organ ratio, Blood",[1]; 2 h,2.19±0.18
same,"Tumor-to-organ ratio, Bone",[1]; 2 h,2.46±0.19
same,"Tumor-to-organ ratio, Heart",[1]; 2 h,3.23±0.48
same,"Tumor-to-organ ratio, Intestine",[1]; 2 h,0.57±0.07
same,"Tumor-to-organ ratio, Kidney",[1]; 2 h,0.85±0.08
same,"Tumor-to-organ ratio, Liver",[1]; 2 h,1.02±0.12
same,"Tumor-to-organ ratio, Lung",[1]; 2 h,1.50±0.09
same,"Tumor-to-organ ratio, Muscle",[1]; 2 h,4.68±0.31
same,"Tumor-to-organ ratio, Spleen",[1]; 2 h,1.30±0.12
same,"Tumor-to-organ ratio, Stomach",[1]; 2 h,0.43±0.11
same,"Tumor-to-organ ratio, Blood",[1]; 4 h,17.11±5.18
same,"Tumor-to-organ ratio, Bone",[1]; 4 h,4.78±1.07
same,"Tumor-to-organ ratio, Heart",[1]; 4 h,7.62±1.99
same,"Tumor-to-organ ratio, Intestine",[1]; 4 h,0.46±0.15
same,"Tumor-to-organ ratio, Kidney",[1]; 4 h,1.22±0.32
same,"Tumor-to-organ ratio, Liver",[1]; 4 h,1.59±0.72
same,"Tumor-to-organ ratio, Lung",[1]; 4 h,2.47±0.49
same,"Tumor-to-organ ratio, Muscle",[1]; 4 h,7.84±1.78
same,"Tumor-to-organ ratio, Spleen",[1]; 4 h,2.83±0.81
same,"Tumor-to-organ ratio, Stomach",[1]; 4 h,1.53±0.80
same,whole-body retention,[1]; 4 h,27.25 ± 3.67 % ID
same,excretion route,[1],excreted primarily via the renal system
same,% of 99mTc radioactivity associated with 99mTcO4−1,[2],3%
same,% intact when incubated in serum,[2],84%
same,receptor-bindability (% bound to αvβ3),human integrin αvβ3,78.02 ± 13.48%
same,stability in PBS,Stability in PBS,stable
"CC(C)(CN)CNC(=O)NCCS(=O)(=O)N[C@@H](CNC(=O)c1ccc(OCCNC2=NCCCN2)cc1)C(=O)O.Cl [IAC, 4-[2-(3,4,5,6-tetrahydropyrimidin-2-ylamino)-ethyloxy]benzoyl-2-(S)-[N-(3-aminoneopenta-1-carbamyl)]-aminoethylsulfonylamino-β-alanine hydrochloride]",pKa,[3],~ 12
same,IC50,αvβ3,2.94 nM
^99mTc PDA (tricin)/HYNIC-IAC [P2],accumulation in liver and intestine compared with P1,[1]; 4-h period,significantly higher accumulation
same,"Tumor-to-organ ratio, Blood",[1]; 1 h,1.83±0.16
same,"Tumor-to-organ ratio, Bone",[1]; 1 h,1.48±0.37
same,"Tumor-to-organ ratio, Heart",[1]; 1 h,2.64±0.36
same,"Tumor-to-organ ratio, Intestine",[1]; 1 h,0.15±0.01
same,"Tumor-to-organ ratio, Kidney",[1]; 1 h,0.62±0.05
same,"Tumor-to-organ ratio, Liver",[1]; 1 h,0.46±0.27
same,"Tumor-to-organ ratio, Lung",[1]; 1 h,0.83±0.22
same,"Tumor-to-organ ratio, Muscle",[1]; 1 h,3.85±1.64
same,"Tumor-to-organ ratio, Spleen",[1]; 1 h,1.09±0.15
same,"Tumor-to-organ ratio, Stomach",[1]; 1 h,0.40±0.12
same,whole-body retention,[1]; 1 h,57.84 ± 5.15 % ID
same,tumor uptake with co-injection of antagonist,[1]; 1 h,0.96 ± 0.30 % ID/g
same,tumor uptake,[1],2.13±0.17 % ID/g
same,"Tumor-to-organ ratio, Blood",[1]; 2 h,2.58±0.25
same,"Tumor-to-organ ratio, Bone",[1]; 2 h,2.73±0.54
same,"Tumor-to-organ ratio, Heart",[1]; 2 h,3.85±0.57
same,"Tumor-to-organ ratio, Intestine",[1]; 2 h,0.11±0.02
same,"Tumor-to-organ ratio, Kidney",[1]; 2 h,0.81±0.07
same,"Tumor-to-organ ratio, Liver",[1]; 2 h,0.45±0.30
same,"Tumor-to-organ ratio, Lung",[1]; 2 h,1.34±0.51
same,"Tumor-to-organ ratio, Muscle",[1]; 2 h,5.75±1.56
same,"Tumor-to-organ ratio, Spleen",[1]; 2 h,1.95±0.27
same,"Tumor-to-organ ratio, Stomach",[1]; 2 h,0.29±0.09
same,"Tumor-to-organ ratio, Blood",[1]; 4 h,3.15±0.25
same,"Tumor-to-organ ratio, Bone",[1]; 4 h,3.76±1.36
same,"Tumor-to-organ ratio, Heart",[1]; 4 h,3.88±0.90
same,"Tumor-to-organ ratio, Intestine",[1]; 4 h,0.07±0.00
same,"Tumor-to-organ ratio, Kidney",[1]; 4 h,0.78±0.04
same,"Tumor-to-organ ratio, Liver",[1]; 4 h,0.40±0.17
same,"Tumor-to-organ ratio, Lung",[1]; 4 h,2.71±0.95
same,"Tumor-to-organ ratio, Muscle",[1]; 4 h,6.33±1.57
same,"Tumor-to-organ ratio, Spleen",[1]; 4 h,1.54±0.40
same,"Tumor-to-organ ratio, Stomach",[1]; 4 h,0.27±0.05
same,whole-body retention,[1]; 4 h,54.04 ± 3.57 % ID
same,radioactivity at 1 h remained in the tumor at 4 h,[1]; 4 h relative to 1 h,62%
same,excretion route,[1],excreted to a larger extent via the hepatobiliary system
same,% of 99mTc radioactivity associated with 99mTcO4−1,[2],9%
same,% intact when incubated in serum,[2],77%
same,receptor-bindability (% bound to αvβ3),human integrin αvβ3,51.05 ± 14.05%
same,stability in PBS,Stability in PBS,stable
